Test results as given in ChEMBL document CHEMBL1154647, “Synthesis, spectral characterization and biological evaluation of phosphorylated derivatives of galanthamine” (Eur J Med Chem, 2010).
Converted amounts (≈) assume the structure as drawn.

Tests used:
[1] = tested on: Brain; assay: Antioxidant activity in Wistar rat brain assessed as glutathione content; format: functional
In short: (§1)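 Wistar rat brain was homogenised 1:40 (w/v) in 0.1 M phosphate buffer, pH 7.4, with 1 mM EDTA. Total glutathione (GSH + GSSG) and reduced GSH were assayed spectrophotometrically from optical density, using net rate against a standard-curve slope and intercept, times a dilution factor. Homogenate protein was measured by the Lowry method.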

[2] = tested on: Brain; assay: Antioxidant activity in Wistar rat brain assessed as inhibition of lipid peroxidation; format: functional, tissue-based
[3] = tested on: Staphylococcus aureus; assay: Antibacterial activity against Staphylococcus aureus at 1 mg/mL after 18 hrs by disc diffusion assay; format: functional; details: read-out: IZ
In short: (§2)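 Bacteria were grown in nutrient broth at 37 °C for 18 h on a rotary shaker at 150 rpm. Compounds were dissolved in DMF. Nutrient agar plates were dried at 35–36 °C for about 30 min, and test strains were spread on the surface. Discs were applied, and plates were inverted and incubated at 37 °C. A DMF blank was run.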

[4] = tested on: Staphylococcus aureus; assay: Antibacterial activity against Staphylococcus aureus after 18 hrs; format: functional
[5] = tested on: Klebsiella pneumoniae; assay: Antibacterial activity against Klebsiella pneumoniae at 1 mg/mL after 18 hrs by disc diffusion assay; format: functional; details: read-out: IZ; in short: as §2
[6] = tested on: Bacillus subtilis; assay: Antibacterial activity against Bacillus subtilis at 2 mg/mL after 18 hrs by disc diffusion assay; format: functional; details: read-out: IZ; in short: as §2
[7] = tested on: Brain; assay: Antioxidant activity in Wistar rat brain assessed as superoxide dismutase content; format: functional
[8] = tested on: Klebsiella pneumoniae; assay: Antibacterial activity against Klebsiella pneumoniae after 18 hrs; format: functional
[9] = Inhibition of superoxide dismutase in Wistar rat brain; format: tissue-based
[10] = molecular target: T1, Catalase (Rattus norvegicus, UniProt P04762); assay: Inhibition of catalase in Wistar rat brain
T1 sequence (P04762 whole entry): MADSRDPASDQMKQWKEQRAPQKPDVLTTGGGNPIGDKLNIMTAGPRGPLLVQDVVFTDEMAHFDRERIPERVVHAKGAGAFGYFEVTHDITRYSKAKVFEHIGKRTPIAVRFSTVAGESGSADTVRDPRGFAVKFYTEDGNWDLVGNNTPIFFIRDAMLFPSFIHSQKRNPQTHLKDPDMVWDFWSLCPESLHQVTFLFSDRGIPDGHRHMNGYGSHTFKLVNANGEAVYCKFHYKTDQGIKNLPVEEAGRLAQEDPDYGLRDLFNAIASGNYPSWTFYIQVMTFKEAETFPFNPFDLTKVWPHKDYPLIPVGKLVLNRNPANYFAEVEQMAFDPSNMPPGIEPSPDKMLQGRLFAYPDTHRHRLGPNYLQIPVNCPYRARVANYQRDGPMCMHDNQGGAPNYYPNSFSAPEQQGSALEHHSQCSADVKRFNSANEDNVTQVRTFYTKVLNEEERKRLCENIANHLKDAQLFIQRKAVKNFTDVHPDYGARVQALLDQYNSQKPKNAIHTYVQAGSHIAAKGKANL

[11] = tested on: Bacillus subtilis; assay: Antibacterial activity against Bacillus subtilis at 1 mg/mL after 18 hrs by disc diffusion assay; format: functional; details: read-out: IZ; in short: as §2
[12] = tested on: Staphylococcus aureus; assay: Antibacterial activity against Staphylococcus aureus at 2 mg/mL after 18 hrs by disc diffusion assay; format: functional; details: read-out: IZ; in short: as §2
[13] = tested on: Escherichia coli; assay: Antibacterial activity against Escherichia coli at 2 mg/mL after 18 hrs by disc diffusion assay; format: functional; details: read-out: IZ; in short: as §2
[14] = tested on: Escherichia coli; assay: Antibacterial activity against Escherichia coli after 18 hrs; format: functional
[15] = tested on: Bacillus subtilis; assay: Antibacterial activity against Bacillus subtilis after 18 hrs; format: functional
[16] = tested on: Brain; assay: Antioxidant activity in Wistar rat brain assessed as lipid peroxidation; format: functional, tissue-based
[17] = tested on: Escherichia coli; assay: Antibacterial activity against Escherichia coli at 1 mg/mL after 18 hrs by disc diffusion assay; format: functional; details: read-out: IZ; in short: as §2
[18] = tested on: Brain; assay: Antioxidant activity in Wistar rat brain assessed as reduction in glutathione content; format: functional, tissue-based; in short: as §1
[19] = tested on: Klebsiella pneumoniae; assay: Antibacterial activity against Klebsiella pneumoniae at 2 mg/mL after 18 hrs by disc diffusion assay; format: functional; details: read-out: IZ; in short: as §2
[20] = tested on: Brain; assay: Antioxidant activity in Wistar rat brain assessed as catalase content; format: functional

Row | Compound | Activity [1] [µg/mL] | EC50 [2] [µg/mL] | zone of inhibition at 1000 µg/mL [3] [mm] | MIC [4] [µg/mL] | zone of inhibition at 1000 µg/mL [5] [mm] | zone of inhibition at 2000 µg/mL [6] [mm] | Activity [7] [µg/mL] | MIC [8] [µg/mL] | EC50 [9] [µg/mL] | EC50 [10] [µg/mL] | zone of inhibition at 1000 µg/mL [11] [mm] | zone of inhibition at 2000 µg/mL [12] [mm] | zone of inhibition at 2000 µg/mL [13] [mm] | MIC [14] [µg/mL] | MIC [15] [µg/mL] | Activity [16] [µg/mL] | zone of inhibition at 1000 µg/mL [17] [mm] | EC50 [18] [µg/mL] | zone of inhibition at 2000 µg/mL [19] [mm] | Activity [20] [µg/mL]
1 | COc1ccc2c3c1O[C@H]1C[C@@H](O)C=C[C@@]31CCN(C)C2 [GALANTAMINE] | 4.69 | 4.93 (≈ 17.2 µM) | 1.39 | 1 (≈ 3.48 µM) | 1.83 | 2.25 | 29.37 | 0.62 (≈ 2.16 µM) | 3.84 (≈ 13.4 µM) | 5.06 (≈ 17.6 µM) | 1.65 | 2.66 | 2.02 | 0.7 (≈ 2.44 µM) | 0.18 (≈ 0.626 µM) | 70.7 | 1.47 | 4.21 (≈ 14.7 µM) | 2.21 | 283.44
2 | COc1ccc2c3c1O[C@H]1C[C@@H](OP(=O)(SCCO)N(CCCl)CCCl)C=C[C@@]31CCN(C)C2 (stereo partly specified) | 4.92 | 1.33 (≈ 2.41 µM) | 1.53 | 0.21 (≈ 0.381 µM) | 2.08 | 3.01 | 29.55 | 0.59 (≈ 1.07 µM) | 1.62 (≈ 2.94 µM) | 1.67 (≈ 3.03 µM) | 1.72 | 3.09 | 2.21 | 0.26 (≈ 0.471 µM) | 0.13 (≈ 0.236 µM) | 71.2 | 1.14 | 1.11 (≈ 2.01 µM) | 6.46 | 285.32
3 | COc1ccc2c3c1O[C@H]1C[C@@H](OP(=O)(NCCN)Oc4ccc([N+](=O)[O-])cc4)C=C[C@@]31CCN(C)C2 (stereo partly specified) | 5.06 | 1.99 (≈ 3.75 µM) | 1.84 | 0.75 (≈ 1.41 µM) | 2.78 | 4.91 | 29.73 | 0.38 (≈ 0.716 µM) | 1.91 (≈ 3.6 µM) | 1.81 (≈ 3.41 µM) | 1.93 | 5.09 | 3.73 | 0.62 (≈ 1.17 µM) | 0.15 (≈ 0.283 µM) | 75.9 | 1.02 | 1.89 (≈ 3.56 µM) | 6.11 | 295.92
4 | VITAMIN E [listing 1 of 2 here] | 43.6 |  |  |  |  |  | 32.3 |  |  |  |  |  |  |  |  | 82.8 |  |  |  | 403
5 | VITAMIN E [listing 2 of 2 here] |  | 1.22 |  |  |  |  |  |  | 1.03 | 1.48 |  |  |  |  |  |  |  | 0.99 |  | 
6 | O=C1O[C@H]([C@@H](O)CO)C(O)=C1O [ASCORBIC ACID] | 31.34 | 1.02 (≈ 5.79 µM) |  |  |  |  |  |  | 0.99 (≈ 5.62 µM) |  |  |  |  |  |  | 88.1 |  | 0.98 (≈ 5.56 µM) |  | 385.46
7 | O=C(N[C@H](CO)[C@H](O)c1ccc([N+](=O)[O-])cc1)C(Cl)Cl [CHLORAMPHENICOL] |  |  | 2.67 | 0.2 (≈ 0.619 µM) | 3.62 | 2.99 |  | 0.13 (≈ 0.402 µM) |  |  | 1.02 | 3.08 | 3.27 | 0.25 (≈ 0.774 µM) | 0.15 (≈ 0.464 µM) |  | 2.02 |  | 4.02 | 
